Bioassay records: PubChem BioAssay, several laboratories
This is a sample that favours compounds with a hit; in the whole collection about 4.2% have one here.
TMEM16A inh = inhibitors of mouse TMEM16A calcium-activated chloride channel; Q8BHY3; HEK293 TMEM16A/YFP iodide influx fluorescence, ionomycin; normalized B-score (activity score, 25-100; higher = stronger inhibition) at 10 µM; 310,000 compounds, 1.2% hits;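 active = ratio plate-corrected score three or more library SD toward inhibition, starting fluorescence score within five deviations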;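 also: score derived from kinetic fluorescence span divided by baseline fluorescence per well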
Target sequence (Q8BHY3 whole entry, looked up): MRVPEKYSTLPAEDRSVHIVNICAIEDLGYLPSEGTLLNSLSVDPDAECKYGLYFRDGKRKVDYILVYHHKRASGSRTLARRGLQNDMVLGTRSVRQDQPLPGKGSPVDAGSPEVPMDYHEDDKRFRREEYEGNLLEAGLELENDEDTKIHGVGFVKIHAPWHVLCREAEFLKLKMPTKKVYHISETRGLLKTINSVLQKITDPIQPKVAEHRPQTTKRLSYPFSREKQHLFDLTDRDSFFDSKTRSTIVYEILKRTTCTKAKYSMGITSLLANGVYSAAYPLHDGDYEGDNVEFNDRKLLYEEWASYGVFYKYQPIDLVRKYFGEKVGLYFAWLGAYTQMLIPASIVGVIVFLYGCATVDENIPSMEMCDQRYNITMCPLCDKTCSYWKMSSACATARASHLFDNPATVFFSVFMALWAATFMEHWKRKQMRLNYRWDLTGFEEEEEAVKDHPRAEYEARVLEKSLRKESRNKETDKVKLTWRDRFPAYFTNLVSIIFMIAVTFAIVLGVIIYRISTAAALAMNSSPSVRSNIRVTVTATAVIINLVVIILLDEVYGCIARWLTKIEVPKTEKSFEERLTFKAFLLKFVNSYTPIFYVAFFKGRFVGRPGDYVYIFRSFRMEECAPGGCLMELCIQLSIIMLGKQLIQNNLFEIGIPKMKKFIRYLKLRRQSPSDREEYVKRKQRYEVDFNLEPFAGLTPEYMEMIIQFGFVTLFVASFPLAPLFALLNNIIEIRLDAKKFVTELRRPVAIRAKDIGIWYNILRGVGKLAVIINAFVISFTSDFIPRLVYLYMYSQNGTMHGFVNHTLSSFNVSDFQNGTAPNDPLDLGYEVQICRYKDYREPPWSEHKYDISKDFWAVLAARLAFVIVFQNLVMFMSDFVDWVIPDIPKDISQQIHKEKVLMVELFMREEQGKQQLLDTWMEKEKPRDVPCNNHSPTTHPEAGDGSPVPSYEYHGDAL
CHOP inh = CHOP inhibition in unfolded protein response | CHO-K1 CHOP-promoter luciferase, tunicamycin-induced, 15-18 h | inhibition, % at 10 µM | 220,000 compounds, 3.8% hits;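 active = compounds that reduced the stress-induced luciferase reporter signal by more than about 70% of percent inhibition, limit read from the data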;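 also: 0% = tunicamycin plus vehicle and 100% = wells without tunicamycin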
UPR CHOP act = apoptotic UPR (CHOP) activation | CHO-CHOP luciferase reporter, luminescence; percent of tunicamycin response over DMSO baseline | activation, % at 10 µM | 330,000 compounds, 0.34% hits;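 active = at 10 µM dose, activation of 40% or more, normalized to positive control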;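 also: 100% = tunicamycin at 10 µg/mL and 0% = DMSO alone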
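assay system = CHO CHOP reporter cells | amount = 500 CHO-CHOP cells per well | buffer or medium = F12 with 10% FBS | incubation = 16-18 h cell attachment, then 6 h compound exposure, 37 °C | detection = luminescence read with Steady-Glo | read-out = percent activation relative to tunicamycin control | controls = tunicamycin high control, DMSO low control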
Hep lipid drop = modulators of hepatic lipid droplet formation. AML12 mouse hepatocytes, oleate lipid droplets, BODIPY imaging. inhibition, % at 6.5 µM. 240,000 compounds, 0.4% hits;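 active = lipid droplet intensity inhibited by at least 50%, with more than 500 cells counted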
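Technique: fluorescence imaging, 20x objective, two fields per well / Assay system: AML12 hepatocytes (mouse) / Measure: % inhibition of lipid droplet signal / Doses: 6.5 µM single-point dosing / Incubation: overnight exposure / Reagent: 100 µM oleic acid challenge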
TMEM16A act = activates or potentiates the mouse TMEM16A chloride channel. Q8BHY3. HEK293 TMEM16A/YFP-H148Q/I152L, iodide quench fluorescence; active compounds read low. B-score at 10 µM. 340,000 compounds, 0.3% hits;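 active = fluorescence-ratio B-score plate-corrected deviation score at least 3 library SD below zero, with starting fluorescence score within 5 deviations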;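 also: channel opened by trigger with iodide after compound preincubation; score built on the fluorescence ratio of max minus min over baseline; more negative score means more quench and so TMEM16A activation or potentiation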
UPR XBP1 act = adaptive UPR (XBP1) activation | CHO-XBP1 luciferase reporter, IRE1-XBP1 UPR activation, luminescence; percent of tunicamycin response, DMSO as zero | activation, % at 20 µM | 330,000 compounds, 0.33% hits;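 active = versus positive control, 20 µM dose yields 30% or more activation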;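 also: 100% = tunicamycin at 10 µg/mL and 0% = DMSO only wells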
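Material – CHO cell line with stable XBP1 luciferase reporter · Buffer or medium – F12 plus 10% FBS · Compound – single point, 20 µM final compound, 1% DMSO · Schedule – 16-18 h cell attachment at 37 °C, then 6 h compound exposure · Signal – Steady-Glo luminescence read · Benchmarks – high control tunicamycin 10 µg/mL final, low control DMSO vehicle only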
The depositor's hits bear a star.

What do the screens show for `O=C(CSc1nnc(Cc2cccs2)n1Cc1ccco1)Nc1cc(Cl)cc(Cl)c1`?
TMEM16A inh: inactive; CHOP inh: 81.8*; UPR CHOP act: -0.5; TMEM16A act: inactive; UPR XBP1 act: -1.4

What do the screens show for `CS(=O)(=O)N(CCC#N)Cc1ccc(/C=C2\C(=O)Nc3ccccc32)o1`?
TMEM16A inh: inactive; CHOP inh: 21.1; UPR CHOP act: -0.4; Hep lipid drop: -8.4; TMEM16A act: inactive; UPR XBP1 act: -2.7

How did O=C(NC1CCCCC1)N1CCC(c2nc3ccc(Cl)cc3[nH]2)CC1 do in these assays?
TMEM16A inh: inactive; CHOP inh: 78.8*; UPR CHOP act: -1.8; TMEM16A act: inactive; UPR XBP1 act: 1.8

How did O=C(NCCN1CCN(c2ccccc2F)CC1)C1CCCN(S(=O)(=O)c2cnc[nH]2)C1 (centres undefined) do in these assays?
TMEM16A inh: inactive; CHOP inh: 8.7; UPR CHOP act: -0.2; TMEM16A act: -17.8*; UPR XBP1 act: -2.2

Results for CCOC(=O)c1c(CC(C)C)csc1/N=C/C1C(=O)CC(C)(C)CC1=O ?
TMEM16A inh: inactive; CHOP inh: 71.8*; UPR CHOP act: -1.0; Hep lipid drop: 12.3; TMEM16A act: inactive; UPR XBP1 act: 4.7

What do the screens show for `O=C(Nc1ccc([N+](=O)[O-])cc1)C(=O)Nc1cccc(C(=O)O)c1`?
TMEM16A inh: inactive; CHOP inh: 102.0*; UPR CHOP act: -10.0; Hep lipid drop: 0.9; TMEM16A act: inactive; UPR XBP1 act: -7.2

What do the screens show for `Cc1ccc(S(=O)(=O)Nc2nc3ccccc3nc2N2CCOCC2)cc1`?
UPR CHOP act: -0.6; TMEM16A act: inactive; UPR XBP1 act: -3.5

What do the screens show for `O=S(=O)(c1ccc(NC(=S)N/N=C/c2ccc(O)c(O)c2)cc1)N1CCOCC1`?
TMEM16A inh: inactive; CHOP inh: 12.0; UPR CHOP act: -0.1; Hep lipid drop: -8.2; TMEM16A act: inactive; UPR XBP1 act: 3.1

How did Cc1ccccc1N(CC(=O)N/N=C/c1ccc(N(C)C)cc1)C(=O)c1ccccc1 do in these assays?
TMEM16A inh: inactive; CHOP inh: 19.7; UPR CHOP act: 3.2; Hep lipid drop: 13.6; TMEM16A act: inactive; UPR XBP1 act: 0.3

How did Fc1cccc(CCN2CCNC[C@@H]2Cc2ccccc2)c1 do in these assays?
TMEM16A inh: inactive; UPR CHOP act: 0.8; TMEM16A act: inactive; UPR XBP1 act: 0.9

What do the screens show for `Cc1cc2ccccc2c(=O)n1CC(=O)NCC(=O)N1CCN(c2cccc(Cl)c2)CC1`?
TMEM16A inh: inactive; CHOP inh: 89.2*; UPR CHOP act: -0.7; TMEM16A act: inactive; UPR XBP1 act: 2.5

What do the screens show for `CC1CC(C)(C)N(C(=O)CN2CCN(C)CC2)c2ccccc21` (centres undefined)?
TMEM16A inh: inactive; UPR CHOP act: 0.6; Hep lipid drop: -10.0; TMEM16A act: inactive; UPR XBP1 act: -3.7

How did CC(=O)c1nnn(-c2nc(N)nc(N(c3ccccc3)c3ccccc3)n2)c1C do in these assays?
TMEM16A inh: inactive; CHOP inh: -14.6; UPR CHOP act: 1.8; TMEM16A act: inactive; UPR XBP1 act: -2.8

What do the screens show for `Cc1cc(C)c2sc(NC(=O)C3CC3)nc2c1`?
TMEM16A inh: inactive; UPR CHOP act: 3.1; Hep lipid drop: -5.9; TMEM16A act: inactive; UPR XBP1 act: 1.3

How did COc1ccc2[nH]c3c(NCc4ccco4)ncnc3c2c1 do in these assays?
TMEM16A inh: inactive; CHOP inh: -15.4; UPR CHOP act: 6.2; UPR XBP1 act: 1.2

Results for Cc1ccsc1C(=O)NC1CCCN(Cc2ccc(Cl)cc2)C1 (centres undefined) ?
TMEM16A inh: inactive; UPR CHOP act: 0.8; Hep lipid drop: -24.9; TMEM16A act: inactive; UPR XBP1 act: -8.0

Results for CC(C)(C)c1ccc(C(=O)Nc2cccc([N+](=O)[O-])c2)cc1 ?
TMEM16A inh: inactive; CHOP inh: 50.5; Hep lipid drop: -9.1; TMEM16A act: inactive

How did COc1ccc(-c2noc(Cc3ccc(Cl)cc3)n2)cc1OC do in these assays?
TMEM16A inh: inactive; CHOP inh: 85.8*; UPR CHOP act: 0.5; Hep lipid drop: 1.2; TMEM16A act: inactive; UPR XBP1 act: 2.6

Results for CC1CCCCN1C(=O)c1ccc(Br)o1 (centres undefined) ?
TMEM16A inh: inactive; UPR CHOP act: 0.5; Hep lipid drop: -4.5; TMEM16A act: inactive; UPR XBP1 act: 1.9

How did CC1(C)CC(=O)C2=C(C1)OC(N)=C(C#N)C2c1cc2c(cc1[N+](=O)[O-])OCO2 (centres undefined) do in these assays?
TMEM16A inh: inactive; CHOP inh: 56.9; Hep lipid drop: 3.3; TMEM16A act: -4.97*

How did C=C(CCC(=O)c1ccccc1)C(=O)c1ccccc1 do in these assays?
TMEM16A inh: inactive; CHOP inh: -8.0; Hep lipid drop: -10.7; TMEM16A act: inactive

How did CCOc1ccc(NC(=O)CSc2nc(C3CC3)nc3ccccc23)cc1 do in these assays?
TMEM16A inh: inactive; CHOP inh: 95.8*; UPR CHOP act: -0.3; Hep lipid drop: 16.7; TMEM16A act: inactive; UPR XBP1 act: 0.8

What do the screens show for `O=C(Nc1nc(-c2ccc(Cl)cc2Cl)cs1)c1ccc(OCC2CCCO2)cc1` (centres undefined)?
TMEM16A inh: inactive; CHOP inh: 51.1; UPR CHOP act: 9.2; Hep lipid drop: 77.4*; TMEM16A act: inactive; UPR XBP1 act: 3.1

What do the screens show for `O=C1Nc2ccccc2C(=O)C1(Cl)Cc1ccccc1` (centres undefined)?
TMEM16A inh: inactive; CHOP inh: 76.8*; UPR CHOP act: 2.6; TMEM16A act: inactive; UPR XBP1 act: -5.4

How did Cc1nc(SCC(=O)Nc2nc3ccccc3s2)c(C#N)c(C)c1C do in these assays?
TMEM16A inh: inactive; CHOP inh: 102.4*; UPR CHOP act: -9.5; Hep lipid drop: 16.6; TMEM16A act: inactive; UPR XBP1 act: -6.8
